# From ChEMBL document CHEMBL4190254, “Synthesis of sulfamoylbenzamide derivatives as HBV capsid assembly effector” (Eur J Med Chem, 2017)
# Tests used:
# CCRF-CEM = test: Cytotoxicity against human CEM cells by CellTiter 96 non-radioactive cell proliferation colorimetric assay; assay type: cell-based; settings: ccrf-cem
# Summary of the method: (§1)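 A CellTiter 96 colorimetric cell proliferation read-out was used in primary human PBM cells, CEM, Vero and HepG2 cells. CC50 is the concentration that inhibits cell growth by 50%.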
# Vero = test: Cytotoxicity against African green monkey Vero cells by CellTiter 96 non-radioactive cell proliferation colorimetric assay; assay type: cell-based; settings: chlorocebus sabaeus, vero; summary of the method: as §1
# Hepatitis B virus = test: Antiviral activity against HBV infected in human HepAD38 cells assessed as reduction in viral replication by RT-PCR method; assay type: functional, organism-based
# Summary of the method: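 HBV DNA replication in HepAD38 cells was quantified by RT-PCR following an earlier published method, with data relative to the untreated control. EC50 (50% inhibition of HBV DNA replication) was derived by linear regression. Values are the mean ± SD of two or three replicates from 2 independent experiments.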
# PBMC = test: Cytotoxicity against human PBMC by CellTiter 96 non-radioactive cell proliferation colorimetric assay; assay type: cell-based; summary of the method: as §1
# HepG2 = test: Cytotoxicity against human HepG2 cells by CellTiter 96 non-radioactive cell proliferation colorimetric assay; assay type: cell-based; summary of the method: as §1
EC50 (Hepatitis B virus) [µM],EC90 (Hepatitis B virus) [µM],Compound,CC50 (CCRF-CEM) [µM],CC50 (Vero) [µM],CC50 (PBMC) [µM],CC50 (HepG2) [µM]
> 10,,COC(=O)[C@H](Cc1ccccc1)NS(=O)(=O)c1ccc(F)c(C(=O)Nc2ccc(F)c(F)c2)c1,31.6,> 100,> 100,76.8
> 10,,O=C1c2cc(S(=O)(=O)NC3CCCC3)ccc2CCCN1c1ccc(F)c(F)c1,50.6,> 100,> 100,> 100
> 10,,CC(C)OC(=O)[C@H](C)NS(=O)(=O)c1ccc(F)c(C(=O)Nc2ccc(F)c(F)c2)c1,31.1,13.1,> 100,45.5
7.7,9.3,CC(NS(=O)(=O)c1ccc(F)c(C(=O)Nc2ccc(F)c(F)c2)c1)c1ccccc1 (stereo not given),3.6,68,> 100,> 100
≥ 10,,O=C(Nc1cc(S(=O)(=O)NC2CCCC2)ccc1F)c1ccc(F)c(F)c1,13.6,87.5,81,> 100
> 10,,O=C(Nc1ccc(F)c(F)c1)c1cc(S(=O)(=O)NS(=O)(=O)c2ccc(F)c(F)c2)ccc1F,> 100,> 100,> 100,> 100
> 10,,O=C(Nc1ccc(F)c(F)c1)c1cc(S(=O)(=O)NS(=O)(=O)C2CC2)ccc1F,> 100,> 100,> 100,> 100
6.8,9.6,CC(C)(NS(=O)(=O)c1ccc(F)c(C(=O)Nc2ccc(F)c(F)c2)c1)c1ccccc1,3.8,39.4,> 100,88.2
> 10,,O=C(Nc1ccc(F)c(F)c1)c1cc(S(=O)(=O)N2CCCC2=O)ccc1F,37.8,39.6,> 100,> 100
> 10,,CN(C1CCCC1)S(=O)(=O)c1ccc2c(c1)C(=O)N(c1ccc(F)c(F)c1)CC2,36,> 100,71.2,> 100
4.6,10,O=C(Nc1ccc(F)c(F)c1)c1cc(S(=O)(=O)N2CCC3CCCCC32)ccc1F (stereo not given),22.9,30.7,> 100,> 100
4.5,9.4,O=C(Nc1ccc(F)c(F)c1)c1cc(S(=O)(=O)N2CCC(F)(F)CC2)ccc1F,10.3,> 100,> 100,> 100
3.2,8.9,O=C(Nc1ccc(F)c(F)c1)c1cc(S(=O)(=O)NC2CC2)ccc1F,13.6,79.2,30.1,62.3
> 10,,O=C(NC1(c2ccc(F)c(F)c2)CC1)c1cc(S(=O)(=O)NC2CCCC2)ccc1F,> 100,12.7,> 100,> 100
> 10,,O=C1c2cc(S(=O)(=O)NC3CCCC3)ccc2CCN1c1ccc(F)c(F)c1,> 100,> 100,> 100,> 100
> 10,,CN(C)S(=O)(=O)NS(=O)(=O)c1ccc(F)c(C(=O)Nc2ccc(F)c(F)c2)c1,> 100,> 100,> 100,> 100
> 10,,CCOC(=O)[C@H](CC(C)C)NS(=O)(=O)c1ccc(F)c(C(=O)Nc2ccc(F)c(F)c2)c1,10.8,39.1,58.1,> 100
> 10,,CS(=O)(=O)NS(=O)(=O)c1ccc(F)c(C(=O)Nc2ccc(F)c(F)c2)c1,> 100,> 100,> 100,> 100
> 10,,CN(C1CCCC1)S(=O)(=O)c1ccc2c(c1)C(=O)N(c1ccc(F)c(F)c1)CCC2,> 100,> 100,> 100,> 100
